Bioassay records (PubChem BioAssay)
In the library only some 2.4% were active in any assay of this set; here they are far more common.
SR-BI DiI inh = inhibitors of SR-BI mediated HDL lipid uptake, primary screen, ldlA[mSR-BI] cells, fluorescence, single point; Scavenger receptor class B member 1 (Mus musculus), Q61009; ldlA[mSR-BI] CHO cells, DiI-HDL uptake fluorescence, 3 h; inhibition, % at 12.5 µM; actives 0.96% (n = 320,000); AID 488896, 2010;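 active = mean replicate inhibition of at least 70% and a set share of replicates each scoring 70 or more; inconclusive = meets just one of the two criteria; inactive = fails both criteria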;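 also: 0% = median of neutral control wells and 100% = median of positive control wells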
SR-BI uptake up = activators of SR-BI mediated DiI-HDL uptake, primary screen, ldlA[mSR-BI] CHO cells, DiI fluorescence | 3 h; 100 = double the neutral-control signal | activation, % at 12.5 µM | actives 0.096% (n = 320,000);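 active = mean replicate activation of at least 60% and every replicate at or above 60%; inconclusive = mean or all-replicate condition met, but not both; inactive = mean below 60% and not all replicates reaching 60%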;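 also: 0% = median plate neutral-control signal and 100% = twice that signal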
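Material – SR-BI-overexpressing, LDLR-lacking CHO cells · Medium – BSA-supplemented, HEPES-buffered Ham's F12, pH 7.4 · Doses – single concentration · Times – compound with DiI-HDL co-incubation, 3 h at 37 °C · Measured by – bottom-read fluorescence, 550/595 nm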
HTR2A ag = mouse Htr2a agonists via beta-arrestin recruitment, primary screen, cell-based, luminescence | actives 0.66% (n = 360,000) | 5-hydroxytryptamine receptor 2A (Mus musculus), P35363 | activation, % at 7.6 µM | CHO-K1 mHTR2A beta-arrestin complementation; percent of 30 µM serotonin response;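 active = activation above a run cutoff, the mean activation of all tested compounds plus 3 SD, cut at about 14% in these data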;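 also: 0% = plate median of compound wells and 100% = 30 µM serotonin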
Target sequence (P35363 whole entry, looked up): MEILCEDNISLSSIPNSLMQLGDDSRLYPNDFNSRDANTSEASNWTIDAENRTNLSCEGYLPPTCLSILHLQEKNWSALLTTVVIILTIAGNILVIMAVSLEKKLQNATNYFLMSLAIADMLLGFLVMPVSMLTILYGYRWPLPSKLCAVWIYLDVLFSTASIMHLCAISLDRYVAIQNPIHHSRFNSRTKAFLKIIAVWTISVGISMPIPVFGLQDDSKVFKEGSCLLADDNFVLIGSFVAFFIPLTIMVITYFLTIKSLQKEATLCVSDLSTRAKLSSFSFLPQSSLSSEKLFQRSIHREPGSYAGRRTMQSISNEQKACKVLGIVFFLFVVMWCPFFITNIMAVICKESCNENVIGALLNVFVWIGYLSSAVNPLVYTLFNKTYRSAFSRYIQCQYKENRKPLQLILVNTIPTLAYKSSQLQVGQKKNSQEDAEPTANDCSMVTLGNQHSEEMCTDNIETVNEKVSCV
MIN6 prolif = inducers of MIN6 beta-cell proliferation, primary screen, ATP luminescence, uHTS | MIN6 cells proliferation, ATPlite luminescence, 48 h; cells starved in 0.2% serum; 100% = growth in 10% serum | proliferation, % at 10 µM | actives 0.29% (n = 330,000) | AID 2380, 2010;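 active = compounds whose signal lies at least 3.5 SD above the mean of all wells on their plate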;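 also: 0% = DMSO-treated cells in low-serum medium and 100% = 10% serum control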
Calb FLC = C. albicans growth inhibition with fluconazole, primary screen, CaCi-2 strain, Alamar Blue fluorescence; C. albicans CaCi-2 + fluconazole, 48 h; growth inhibition, % (test concentration not listed); actives 0.57% (n = 300,000); AID 1979, 2009;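 active = growth inhibition above about 58% in most replicates, limit read from the data, passing the limit was not always enough; inconclusive = exactly half the replicates above a set limit; inactive = most replicates below a set limit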;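 also: all wells also contain fluconazole at 8 µg/ml as a sub-toxic cotreatment; 0% = median of DMSO wells and 100% = median of geldanamycin control wells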
Insulin prom up = insulin promoter activators in MIN6 cells, imaging, high-content screening, mouse beta cells; MIN6 insulin promoter-GFP reporter; hits give high values; z-score at 5 µM; AID 1625, 2009; actives 0.3% (n = 190,000);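 active = z-score above 3 at 5 µM with at least 500 cells counted in the well; inconclusive = wells under 500 cells, flagged as cytotoxic or low count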
Active calls of the source: *; ? = inconclusive; . = no result given.

SMILES | SR-BI DiI inh | SR-BI uptake up | HTR2A ag | MIN6 prolif | Calb FLC | Insulin prom up
Cc1ccc([C@H]2C[C@H](O)[C@@H](n3cc(C4CC4)nn3)CN2C(=O)C2CCCCC2)cc1 | . | . | -3.7 | . | . | .
COc1ccc(NC(=O)C(Sc2nnc3ccccn23)c2ccccc2)cc1Cl (configuration not stated) | -82.4 | 82.4* | 0.2 | -2.7 | -4.4 | 0.35
O=C(Nc1nnc(-c2ccncc2)o1)c1ccc2ccccc2c1 | 15.8 | -15.8 | -8.7 | -4.9 | 90.1* | .
O=C(Nc1nnc(-c2ccco2)o1)c1ccc(Cl)cc1 | -34.5 | 34.6 | 2.3 | -2.9 | 102.1* | 0.12
COC(=O)C1=CO[C@@H](O[C@@H]2O[C@H](CO)[C@@H](O)[C@H](O)[C@H]2O)C2C1CC(O)O[C@H]2C (some centres not stated) | -1.6 | 1.6 | 5.6 | -0.9 | . | .
Cc1ccc(N/N=C/c2c(O)cc(C)oc2=O)cc1 | 9.9 | -9.9 | -2.4 | 0.3 | -14.0 | 0.02
CCc1ccc(/C(C)=N/Nc2cc(Cl)nc(C)n2)cc1 | 78.6* | -78.6 | -4.2 | -3.8 | 35.1 | .
N#CN1CCC(NS(=O)(=O)c2ccc(C(F)(F)F)cc2)CC1 | -1.6 | 1.6 | -5.6 | -1.7 | . | .
COc1cc(OC)c(-c2nc3ccccc3s2)cc1OC | 70.9* | -70.9 | 1.2 | -4.2 | 41.3 | -0.41
COc1cc(/C=C/C(=O)Nc2ccc(C(C)=O)cc2)cc(OC)c1OC | 74.8* | -74.9 | 5.1 | 0.0 | -9.3 | 0.3
CC(=O)[C@]1(O)Cc2c(O)c3c(c(O)c2[C@@H](O[C@H]2C[C@H](N)[C@H](O)[C@H](C)O2)C1)C(=O)c1ccccc1C3=O | . | . | . | -7.5 | 77.6* | .
O=c1c2cc(Br)ccc2nc(-c2ccccc2)n1O | -19.0 | 19.0 | -2.7 | 0.6 | 100.2* | .
O=C(Oc1ccc2c3c(c(=O)oc2c1)CCCC3)c1cccs1 | -0.8 | 0.8 | -0.7 | -0.4 | 15.2 | 0.53
Cc1ccc(C)c(OC(=O)c2cncc(Br)c2)c1 | 18.1 | -18.1 | 2.0 | 0.0 | 97.8* | -0.16
O=C(c1ccc(C(=O)N2CCCc3ccccc32)s1)N1CCCc2ccccc21 | 24.2 | -24.2 | 3.6 | -1.3 | 114.3* | -0.18
CNc1nc(-c2ccc3c(c2)CCN3C(=O)c2ccccc2F)cs1 | 69.6 | -69.6 | -5.3 | . | 4.3 | -1.4
CCOc1cc(CNC(C)C)c(Cl)cc1OCC(=O)NCCc1ccccc1 | 77.5* | -77.5 | -5.3 | 1.2 | -2.3 | .
CC(=O)OCC(=O)[C@@]12OC3(CCCC3)O[C@@H]1C[C@H]1[C@@H]3CCC4=CC(=O)C=C[C@]4(C)[C@@]3(F)[C@@H](O)C[C@@]12C | 1.9 | -1.9 | 18.2* | -6.7 | 12.0 | .
O=C(/C=C/c1cn(CC(O)CN2CCCCC2)c2ccccc12)c1cccs1 (configuration not stated) | -1.2 | 1.2 | -1.2 | . | -7.0 | 4.58*
O=C(Nc1ccon1)c1cccc(S(=O)(=O)N2CCCCC2)c1 | 4.9 | -4.9 | 6.1 | 0.3 | -3.9 | 3.46*
COC(=O)c1c(NC(=O)c2c(-c3ccccc3Cl)noc2C)sc2c1CCC2 | 50.0 | -50.0 | 2.9 | -1.9 | -2.2 | -0.75
Cc1ccc(-n2c(Cc3ccccc3)n[nH]c2=S)c(C)c1 | 5.4 | -5.4 | 1.0 | 1.6 | 72.0* | -2.27
COc1ccc(C(=O)Nc2ccc(NC(=O)c3cc(OC)c(OC)c(OC)c3)cn2)cc1 | 76.8* | -76.8 | 4.9 | -1.4 | 10.8 | .
Cc1cccc(C(=O)Nc2ccnc(-c3ccncc3)n2)c1 | 7.7 | -7.7 | 2.7 | -1.4 | 24.0 | 0.11
Cc1ccc(NC(=S)Nc2cccc3cnccc23)cc1C | 75.0* | -75.0 | -5.0 | -5.3 | 18.9 | .
SMILES | SR-BI DiI inh | SR-BI uptake up | HTR2A ag | MIN6 prolif | Calb FLC | Insulin prom up
COc1ccccc1C(=O)Nc1ccnn1C1CCN(C2CCCCC2)CC1 | . | . | -1.1 | . | . | .
COC(=O)C[C@H]1CC[C@H](NC(=O)c2cccc(F)c2)[C@@H](CO)O1 | . | . | 0.2 | . | . | .
CN(Cc1ccccc1)C(=O)c1[nH]cnc1C(=O)Nc1cccc(Cl)c1 | -0.5 | 0.5 | -7.4 | -2.5 | . | .
Cc1cccc(C)c1NC(=O)CSCc1cccc(CSCC(=O)Nc2c(C)cccc2C)n1 | 8.7 | -8.7 | 0.4 | -2.2 | 0.6 | 0.12
CC(C)N1CCC1(C)C(=O)Nc1nc2ccccc2[nH]1 (configuration not stated) | . | . | 0.6 | . | . | .
NC(=O)C1CCCN(Cc2ccc3ccccc3c2)C1 (configuration not stated) | -10.4 | 10.5 | -1.8 | -2.8 | 4.7 | .
C/C(=N\NC(=O)c1ccccc1O)c1ccc(NC(=O)c2ccccc2)cc1 | 6.1 | -6.1 | -2.3 | 1.6 | -7.4 | .
Nc1c(C(=O)Nc2ccc3c(c2)OCCO3)nnn1Cc1cccc(Cl)c1 | -4.5 | 4.5 | -8.2 | -6.1 | 0.7 | .
O=c1[nH]c2ccccc2c(O)c1-c1cc2ccccc2oc1=O | . | . | . | -3.4 | 0.0 | 0.61
O=C(O)c1ccc(CN2C[C@@H](CO)O[C@@H](n3cnc4c(NCc5ccco5)ncnc43)C2)cc1 | . | . | 6.7 | . | . | .
Cc1c(Cl)cccc1NC(=S)N1CCCCCC1 | 10.2 | -10.2 | -5.9 | -1.4 | 9.1 | .
CNc1ccccc1C(=O)OC(C)C(=O)Nc1ccc(Cl)cn1 (configuration not stated) | 19.8 | -19.8 | 3.3 | -1.5 | -2.4 | .
COc1cccc(CNC(=O)COc2cc3c(c4oc(=O)cc(C)c24)CCC(C)(C)O3)c1 | 77.1* | -77.1 | 0.4 | -0.9 | -2.1 | .
Cc1noc2ncnc(Sc3ccc(Br)cc3)c12 | -4.3 | 4.3 | -2.0 | -5.3 | 108.3* | 0.74
Cc1ccc(-c2csc(=Nc3cccnc3)n2CCCn2ccnc2)cc1C | 29.3 | -29.3 | -1.8 | 0.0 | -6.3 | -3.01
CCOC(=O)CNC(=O)N1CCc2ccc(NC(=O)c3ccccc3Cl)cc2C1 | 96.0* | -96.0 | 2.2 | -3.7 | 3.6 | .
Cc1nnc(NC(=O)c2c(-c3ccccc3Cl)noc2C)s1 | -14.7 | 14.7 | 3.7 | -0.9 | 82.8* | -0.06
C=C1CC(COc2ccc3c(C)c(Cl)c(=O)oc3c2)(c2ccccc2)OC1=O (configuration not stated) | -2.3 | 2.3 | -5.6 | . | . | .
CC(C)OC(=O)c1c(NC(=O)Cn2cnc([N+](=O)[O-])n2)sc2c1CCCC2 | 74.9* | . | 0.8 | -0.8 | 2.3 | 0.13
